This is a sample that favours compounds with a hit; in the whole collection about 2% have one here.
NS3 helicase inh = inhibitors of Hepatitis C virus NS3 helicase | inhibition, % at 10.9 µM | 290,000 tested, 0.56% active | NS3 helicase DNA unwinding, Cy5 molecular beacon fluorescence;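 active means inhibition above the mean of all tested compounds plus 3 SD, set per campaign, cut at about 35% in these data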;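 further: 0% = DMSO wells and 100% = thioflavine S control wells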
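System: Hepatitis C virus NS3 helicase domain fragment enzyme | Reagent: Annealed dual-labelled DNA beacon duplex, ATP-started | Compound dosing: 10.9 µM single point, 0.8% DMSO | Incubation: 1 h reaction at 25 °C, ATP-initiated | Technique: Cy5 fluorescence | Evaluation: Percent inhibition from t60/t0 fluorescence ratio | Benchmarks: Low DMSO, high thioflavine S at 110 µM | Replication: Singlicate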
PABP1 MLLE inh = blocks PAM2 peptide binding to the PABP1 MLLE domain; P11940; GST-MLLE / FITC-PAM2 fluorescence polarization; inhibition, % at 20 µM; 360,000 tested, 0.36% active; in the data active means inhibition above about 35%, passing the limit was not always enough;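 further: plate controls were DMSO wells with GST-MLLE for no effect and wells lacking GST-MLLE protein for full effect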
Target sequence (P11940 whole entry, looked up, the tested form may be a part): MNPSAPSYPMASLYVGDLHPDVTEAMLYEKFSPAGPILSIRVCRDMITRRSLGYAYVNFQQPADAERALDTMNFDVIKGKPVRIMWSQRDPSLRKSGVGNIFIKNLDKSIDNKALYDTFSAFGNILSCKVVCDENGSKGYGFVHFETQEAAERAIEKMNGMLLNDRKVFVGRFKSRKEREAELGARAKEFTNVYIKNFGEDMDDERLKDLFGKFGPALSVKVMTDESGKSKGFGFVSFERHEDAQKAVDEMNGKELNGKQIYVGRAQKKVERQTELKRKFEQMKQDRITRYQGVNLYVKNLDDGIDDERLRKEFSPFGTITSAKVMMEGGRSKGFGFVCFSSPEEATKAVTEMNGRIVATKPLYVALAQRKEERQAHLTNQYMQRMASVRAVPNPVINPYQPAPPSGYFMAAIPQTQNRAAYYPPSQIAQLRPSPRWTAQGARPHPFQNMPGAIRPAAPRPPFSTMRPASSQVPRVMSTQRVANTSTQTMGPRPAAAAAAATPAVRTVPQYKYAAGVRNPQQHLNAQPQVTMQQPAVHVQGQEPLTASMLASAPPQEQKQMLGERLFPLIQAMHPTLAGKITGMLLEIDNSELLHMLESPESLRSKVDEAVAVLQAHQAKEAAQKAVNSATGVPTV
PABP FP inh = PABP-poly(A) binding inhibition | 290,000 tested, 1% active | P11940 | AID 2014 | PABP-poly(A) RNA binding, fluorescence polarization | inhibition, % at 35 µM;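 further: calls also rest on retests at 20 µM and on dose response follow-up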
eIF4H FP inh = inhibitors of RNA binding by human eIF4H | Q15056 | eIF4H fluorescence polarization binding assay | inhibition, % at 35 µM | 290,000 tested, 0.94% active | AID 2012;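 further: calls also rest on retests at 20 µM and on dose response follow-up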
HCV core dimer = HCV core protein dimerization inhibition | TR-FRET GST/Flag-core106 dimerization, 1536-well | inhibition, % at 5 µM | 300,000 tested, 0.33% active | AID 1899;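 active means inhibition above the mean of all tested compounds plus 3 SD, set per screening campaign, cut at about 45% in these data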
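Assay system: GST-tagged and Flag-tagged HCV core protein residues 1-106 / Times: compound-protein-antibody incubation 4 h at 22.5 °C / Signal: time-resolved FRET, ex 340 nm, em 617 and 671 nm / Evaluation: % inhibition based on acceptor/donor emission ratio / Benchmarks: wells lacking GST-core106 and wells with excess unlabelled core106 / Repeats: singlicate, one well per compound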
FID counter = displaces DNA intercalator in HCV helicase counter-screen; DNA fluorescent intercalator displacement, fluorescence; AID 1845; 290,000 tested, 0.17% active; inhibition, % at 7.9 µM; in the data active means inhibition above about 37%;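 further: 0% = vehicle and 100% = reference compound; higher means more ethidium bromide displaced from hairpin DNA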
* hit, by the source's call; i = inactive; u = inconclusive; x = no result given; + = active, no number. Unless noted, how the calls were made is not given here.

SMILES	NS3 helicase inh	PABP1 MLLE inh	PABP FP inh	eIF4H FP inh	HCV core dimer	FID counter
CCN(CC(=O)Nc1ccc(S(=O)(=O)N2CCCC2)cc1)CC(=O)Nc1ccccc1C(F)(F)F	x	-54	x	x	x	x
O=C1CC(c2ccccc2)c2cc(O)ccc2O1 (centres undefined)	10	10	8	4	-5	-4
OCC1OC(n2cnc3c(NCCc4ccccc4)ncnc32)C(O)C1O (centres undefined)	x	5	x	x	-1	x
CC1CN(C(=O)CSc2nc(N)c(NC(=O)c3ccc(C(F)(F)F)cc3)c(=O)[nH]2)CC(C)O1 (centres undefined)	x	6	x	x	x	x
CCCn1c(N)c(N(CCOC)C(=O)c2cc(-c3ccco3)nc3ccccc23)c(=O)[nH]c1=O	24	18	23	59*	26	-15
C#CCOCCOCCOCCNc1nc(N2CCN(C(=O)[C@H](CCC(=O)O)n3cc(C(N)Cc4ccc(O)cc4)nn3)CC2)nc(N2CCN(C(=O)[C@H](Cc3ccc(O)cc3)n3cc(C(N)[C@H](C)CC)nn3)CC2)n1 (some centres undefined)	x	x	10	-3	x	x
O=C(NCCO)c1ccc(Cl)c(Cl)c1	3	10	8	1	3	2
CCOC(=O)C1=C[C@@H](C(C)(C)C)N(S(=O)(=O)c2ccccc2C)[C@H]1c1ccc(Cl)cc1	x	12	x	x	x	x
COc1ccccc1NC(C)=[N+](C)CCNS(=O)(=O)c1ccc(Cl)cc1	2	-29	74*	0	-11	15
O=C(Nc1cccc2ccccc12)c1ccc2sc([C@@H]3O[C@H](CO)[C@H](O)[C@H](O)[C@H]3O)nc2c1	x	2	x	x	x	x
c1ccc(-c2ccc(-c3nccc4ccccc34)[nH]2)cc1	-21	x	13*	62*	x	-7
COC(=O)CC1=C(C(=O)OC)C(c2cccc(OCC(N)=O)c2)C(C#N)=C(N)O1 (centres undefined)	-1	7	27	45	2	-10
COc1ccc(OC)c(N2C(=O)[C@@H]3C(c4ccccc4Cl)=NO[C@@H]3C2=O)c1	14	-8	61*	81*	77*	-21
Cc1nc2cc(NC(=O)N3CCN(c4ccccn4)CC3)ccc2o1	-1	-1	-9	-6	-2	-10
O=S(=O)(CS(=O)(=O)c1ccc(Cl)cc1)c1ccc(Cl)cc1	7	6	3	-6	-1	-8
N=c1c(C(=O)NCc2ccco2)cc2c(=O)n3ccccc3nc2n1CC1CCCO1 (centres undefined)	4	47*	x	x	17	-10
CCC(=O)Nc1ccc2ccccc2c1	1	6	-9	0	-2	0
CC1(C)C(=O)Nc2ccccc2N1C(=O)CSc1nc(-c2ccccc2)cs1	6	-10	26	13	46*	-4
Cc1ccc(-c2c(C(=O)N/N=C/c3c[nH]c4ccccc34)nnn2-c2nonc2N)cc1	-36	-1	-3	-9	-7	-4
Cc1cc(C)c(NC(=O)NC(=O)c2ccc(F)cc2)c(C)n1	4	4	60*	76*	4	-11
Cc1cc(S(=O)(=O)Nc2ncnc3sccc23)ccc1F	x	8	x	x	x	x
O=C(CCl)N1N=C(c2cccs2)CC1c1ccco1 (centres undefined)	3	-20	-12	3	9	0
CCN(CC)CCNC(=O)c1cn(CC)c2cc(N3CCN(C)CC3)c(F)cc2c1=O	1	-12	39	-4	-6	38*
CN(CCc1ccccc1)C(=O)c1cccc(NC(=O)Cc2cccc(NC(=O)C3CCN(C(=O)c4ccccc4)CC3)c2)c1	x	3	x	x	x	x
CCCNC(=O)C1(C)CCN(Cc2ccc(-c3ccccc3)o2)C1 (centres undefined)	x	5	x	x	x	x
SMILES	NS3 helicase inh	PABP1 MLLE inh	PABP FP inh	eIF4H FP inh	HCV core dimer	FID counter
Cc1cc(O)ccc1N/C=C1\CCCC1=O	19	-20	6	81*	-13	-10
COc1ccc(Cc2nnc(SCC(=O)Nc3ccccc3C)n(N)c2=O)cc1	x	2	x	x	1	x
Cc1nnc(NC(=O)CSc2nnc(-c3ccco3)n2C(C)C)s1	-4	17	7	60	5	-22
CCc1ccc(OCC(=O)NC(NC(=S)Nc2ccccc2C)C(Cl)(Cl)Cl)cc1 (centres undefined)	26	15	8	1	15	-19
O=S(=O)(NCCCSc1ccccc1)c1ccccc1F	-9	43*	-2	-9	0	-18
NC(=O)c1ccc(N2CCC(C(N)=O)CC2)c([N+](=O)[O-])c1	6	4	68*	93*	0	0
CCN(CC(=O)Nc1ccc(NC(C)=O)cc1)C(=O)c1c(C)nn(Cc2ccc(C)cc2)c1Cl	x	-5	x	x	x	x
O=C(O)c1ccc2c(c1)CCC2	-13	5	54*	3.3*	2	-2
CCn1cc(C(=O)NCCCN(C)C)c(=O)c2cc(F)c(N3CCN(C)CC3)cc21	18	13	61	-3	-2	68*
O=C(Nc1ccc(NC(=O)c2ccc(S(=O)(=O)c3ccccc3)cc2)cc1)c1ccccc1	-2	-10	-1	-18	16	46*
Cc1ccc2nc(NC(=O)C3CCN(S(=O)(=O)c4cc([N+](=O)[O-])ccc4Cl)CC3)sc2c1	-22	-5	10	46	66*	2
CC1CN(C2=Nc3cccc4cccc2c34)CC(C)O1 (centres undefined)	-5	29	+	66	-3	7
CCCNC(=O)Cn1c(=O)/c(=C/c2ccc(-c3ccc([N+](=O)[O-])cc3)o2)s/c1=C\C(=O)C(C)(C)C	x	-12	x	x	x	x
Cc1cc(C)c(NC(=O)C2CCCN2CCOC(=O)c2ccccc2)c(C)c1 (centres undefined)	-22	6	14	-3	12	-28
c1csc(-c2nc3ccccn3c2NC2CCCCC2)c1	-11	0	0	31	2	0
COc1cccc(CNCCc2c[nH]c3ccccc23)c1OCc1ccccc1	-66	-10	0	-4	-10	52*
CCOC(=O)c1c(-c2ccc(-c3ccccc3)cc2)csc1NC(=O)C1C2CCC(O2)C1C(=O)O (centres undefined)	19	28	1	u	46*	-33
CCOC(=O)c1ccccc1NC(=O)c1ccc2nccnc2c1	-2	-16	3	68*	54*	-16
O=C1C=CC(=Nc2ccc(F)cc2)O1	x	40*	x	x	x	x
Nc1cc(=O)[nH]c(SCC(=O)N2N=C(c3ccc(Cl)cc3)CC2c2ccco2)n1 (centres undefined)	24	-27	-7	11	49*	-38
CCCCCn1c(=O)c(C(=O)c2ccccc2)nc2ccccc21	-7	-6	65*	-14	-1	-21
CCOc1ccccc1NC(=O)C1=C(C)NC(=S)NC1c1cccs1 (centres undefined)	3	-121	51*	-2	5	-13
Cc1cc(C)nc(S/C=C/C(=O)c2ccccc2F)n1	-15	42*	-1	2	9	-7
CC1CCN(c2ccccc2NC(=S)NC(=O)c2ccco2)CC1	1	46*	x	x	2	-7
COc1ccc2c(c1)CSC(c1ccccc1)C2=O (centres undefined)	x	10	x	x	x	x
CCNC(=S)N/N=C/c1cn(Cc2ccc(F)cc2)c2ccccc12	-28	8	8.9*	82*	11	-9
CC1(C(=O)NS(=O)(=O)c2ccc(Br)cc2)CCN1C(=O)CCC1CCCC1 (centres undefined)	x	11	x	x	x	x
